Screening results from PubChem.
Runt-CBFb FRET – Runt domain-CBFb interaction inhibition; 220,000 tested, 0.46% active; inhibition, % at 20 µM; Cerulean-Runt/Venus-CBFb FRET ratio 530/480, 1 h;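 active means inhibition over about 50% at 20 µM in the single-dose screen, limit read from the data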;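 further: 0% = DMSO wells and 100% = excess unlabeled CBFb competitor control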
Target sequence (Q01196 whole entry, looked up, the tested form may be a part): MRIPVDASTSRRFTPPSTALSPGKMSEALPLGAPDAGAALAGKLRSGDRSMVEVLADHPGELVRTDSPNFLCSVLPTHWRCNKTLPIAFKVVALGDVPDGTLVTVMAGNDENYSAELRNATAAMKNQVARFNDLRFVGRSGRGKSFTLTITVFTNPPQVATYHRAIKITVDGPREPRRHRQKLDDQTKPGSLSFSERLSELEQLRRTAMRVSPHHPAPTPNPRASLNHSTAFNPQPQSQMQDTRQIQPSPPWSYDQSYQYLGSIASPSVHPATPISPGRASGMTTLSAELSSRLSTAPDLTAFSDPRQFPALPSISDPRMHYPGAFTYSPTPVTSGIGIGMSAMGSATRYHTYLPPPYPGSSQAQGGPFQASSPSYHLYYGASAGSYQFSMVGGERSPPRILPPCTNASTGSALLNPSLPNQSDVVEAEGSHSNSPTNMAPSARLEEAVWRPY
Target sequence (Q13951 whole entry, looked up, the tested form may be a part): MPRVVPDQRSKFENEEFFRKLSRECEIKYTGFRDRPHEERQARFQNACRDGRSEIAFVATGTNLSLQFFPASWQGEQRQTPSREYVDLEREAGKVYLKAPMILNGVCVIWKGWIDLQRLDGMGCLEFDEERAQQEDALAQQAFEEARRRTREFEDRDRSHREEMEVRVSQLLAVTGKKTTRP
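Assay system: Cerulean-Runt domain / Medium: Tris 50 mM pH 7.5, KCl, K2SO4, 0.01% BSA / Timing: protein complex preformed 1 h, compound exposure 1 h, room temperature, dark / Measured by: FRET, excitation 422 nm, emission at 530 and 480 nm / Evaluation: loss of energy transfer signal / Control set: 5 µM unlabeled CBFb as full-inhibition high control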
Runt-SMMHC FRET – Runt domain-CBFb-SMMHC interaction inhibition | AID 1434 | inhibition, % at 20 µM | Cerulean-Runt/Venus-CBFb-SMMHC FRET ratio 530/480, 1 h | 220,000 tested, 0.74% active;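 active means mean inhibition across duplicate retests at 20 µM reaching about 50%, limit read from the data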;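 further: 0% = DMSO wells and 100% = wells with excess untagged CBFb-SMMHC; inhibitors lower the FRET ratio by blocking Runt binding to CBFb-SMMHC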
RanGTP-Imp inh – disruptors of Ran-importin-beta complex formation – biochemical, FRET, CFP-Ran, YFP-importin-beta, homogeneous, primary screen | cell-free CFP-Ran/YFP-importin-beta FRET ratio | AID 2216 | 300,000 tested, 1.1% active | inhibition, % (no concentration beside the values);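 active means more than half of the replicate wells show a fall in the fluorescence ratio signal beyond about 16%, limit read from the data, passing the limit was not always enough; inconclusive means exactly half of the replicate wells pass the set limit; inactive means fewer than half of replicates pass the limit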;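 further: 0% = DMSO wells and 100% = Ran loaded with GDP instead of GTP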
Hck-Nef inh – blocks Nef-activated human Hck kinase | P08631 | Recombinant Hck-YEEI plus Nef, Z-Lyte FRET kinase assay | 220,000 tested, 0.68% active | AID 463187 | inhibition, % at 20 µM;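 active means Hck-Nef kinase inhibition above about 50%, limit read from the data; inactive means inhibition below that limit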;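 further: 0% = DMSO with Hck plus Nef and 100% = Hck alone without Nef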
The depositor's hits bear a star. The list is not random: actives were taken first. Their share in the collection is about 1.9%.

Screening Cc1c2c(n3c(nc4ccccc43)c1C#N)N(c1ccccc1)CC2 returned Runt-CBFb FRET 16, Runt-SMMHC FRET 79* and Hck-Nef inh 6.
For COc1cc(Nc2nc(-c3ccccc3)c3cc(C)ccc3n2)cc(OC)c1OC the results were Runt-CBFb FRET -7, Runt-SMMHC FRET -13, RanGTP-Imp inh 1 and Hck-Nef inh 0.
Screening Cc1ccc(S(=O)(=O)Oc2ccc(C3C4=C(CCCC4=O)N(CCC(=O)O)C4=C3C(=O)CCC4)cc2Cl)cc1 returned Runt-CBFb FRET 5, RanGTP-Imp inh 129* and Hck-Nef inh 32.
Screening N=c1c(C(=O)NC2CCCC2)cc2c(=O)n3ccccc3nc2n1CCCN1CCOCC1 returned RanGTP-Imp inh 140*.
Screening CCC(=O)/C=C1/Sc2ccc(OC)cc2N1CC returned Runt-SMMHC FRET 0, RanGTP-Imp inh 6 and Hck-Nef inh 1.
Cc1ccc2[nH]c(=O)c(C(c3nnnn3Cc3ccccc3)N3CCc4ccccc43)cc2c1 (stereo unspecified) was read as Runt-CBFb FRET 11, Runt-SMMHC FRET -1, RanGTP-Imp inh 20* and Hck-Nef inh -2.
For CC(=O)Nc1cccc(NC(=O)CSc2nnc3ccc(-c4ccncc4)nn23)c1 the results were RanGTP-Imp inh 2.
`CCN1CC2=C(OC(N)=C(C#N)C2c2ccccc2)/C(=C\c2ccccc2)C1` (stereo unspecified) gave Runt-CBFb FRET 4, Runt-SMMHC FRET 1, RanGTP-Imp inh 21* and Hck-Nef inh -9.
`Cc1cc(C)c2c(=O)n(CC(=O)Nc3ccc(Br)c(C)c3)sc2n1` gave Runt-CBFb FRET 13, Runt-SMMHC FRET 56, RanGTP-Imp inh -3 and Hck-Nef inh -140.
N=c1oc2ccc3ccccc3c2cc1C(N)=S was read as Runt-CBFb FRET 118*, Runt-SMMHC FRET 92*, RanGTP-Imp inh 76* and Hck-Nef inh 23.
`CCOC(=O)/C(C#N)=C/c1cn(CCC(=O)O)nc1-c1ccc(Cl)cc1` gave Runt-CBFb FRET -2, Runt-SMMHC FRET -4, RanGTP-Imp inh -3 and Hck-Nef inh -3.
For Cc1ccc(Cl)c(OC(=O)Cn2cnc3c2c(=O)n(C)c(=O)n3C)c1 the results were Runt-CBFb FRET -2, Runt-SMMHC FRET -1, RanGTP-Imp inh 2 and Hck-Nef inh 3.
CCc1c(C(=O)NN2C(=O)C3CCCCC3C2=O)csc1C (stereo unspecified) was read as Runt-CBFb FRET -2, Runt-SMMHC FRET 1, RanGTP-Imp inh 2 and Hck-Nef inh 6.
CCC(C)N1C(=O)CCC1C(=O)O (stereo unspecified) was read as Runt-CBFb FRET 2, Runt-SMMHC FRET 0, RanGTP-Imp inh -4 and Hck-Nef inh 1.
`COc1cc(OC)nc(Oc2cc(/C=N/O)ccc2OC)n1` gave Runt-CBFb FRET 0, Runt-SMMHC FRET 2, RanGTP-Imp inh 1 and Hck-Nef inh 22.
For Cc1cc(C)n2c(=S)[nH]nc2n1 the results were Runt-CBFb FRET 11, Runt-SMMHC FRET 59*, RanGTP-Imp inh 1 and Hck-Nef inh -3.
`NC(=O)c1ccc(Oc2cccc3cccnc23)c([N+](=O)[O-])c1` gave Runt-CBFb FRET 36, Runt-SMMHC FRET 85*, RanGTP-Imp inh -1 and Hck-Nef inh 9.
Screening CCCN(C(=O)C(C)Oc1cccc(Cl)c1)c1c(N)n(Cc2ccccc2)c(=O)[nH]c1=O (stereo unspecified) returned RanGTP-Imp inh 4.
Screening COc1cc(-n2c(N)c(C(=O)NCc3ccco3)c3nc4ccccc4nc32)cc(OC)c1OC returned Runt-CBFb FRET 4, Runt-SMMHC FRET -7, RanGTP-Imp inh 12 and Hck-Nef inh 3.
For O=C(N/N=C/c1c(O)n(-c2ccccc2Cl)c(=O)c2ccccc12)c1cccnc1 the results were Runt-CBFb FRET 20, Runt-SMMHC FRET 86*, RanGTP-Imp inh 3 and Hck-Nef inh 0.
`CNC(=S)Nc1cc(OC)c(NC(=O)c2ccco2)cc1OC` gave Runt-CBFb FRET 2, Runt-SMMHC FRET -2, RanGTP-Imp inh 2 and Hck-Nef inh 25.
For Cc1ccc(CNC(=O)c2cc3c(=O)n4cccc(C)c4nc3n(CC3CCCO3)c2=N)cc1 (stereo unspecified) the results were Runt-CBFb FRET 17 and Runt-SMMHC FRET 42.
Cc1cccn2c(=O)c3cc(C(=O)NCc4ccco4)c(=N)n(C4CCCCC4)c3nc12 was read as RanGTP-Imp inh 130*.
For CCCN1C2=C(C(=O)CC(C)(C)C2)C(c2ccc(F)cc2)C2=C1c1ccccc1C2=O (stereo unspecified) the results were Runt-CBFb FRET -2, Runt-SMMHC FRET -3, RanGTP-Imp inh 3 and Hck-Nef inh -1.
